The record followed here is ChEMBL document CHEMBL4052615, “Discovery of 4-amino-3-arylsulfoquinolines, a novel non-acetylenic chemotype of metabotropic glutamate 5 (mGlu5) receptor negative allosteric modulators” (Eur J Med Chem, 2017).

This test addresses Metabotropic glutamate receptor 5 (Homo sapiens, UniProt P41594). Briefly: Displacement of [3H]M-MPEP from mGluR5 (unknown origin) at 1 uM measured after 60 mins relative to control. In a few lines: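 Rat cerebrocortical membranes or membranes from A18 cells expressing human mGlu5a, incubated with [³H]M-MPEP and test compound at 1 µM in 50 mM Tris pH 7.6 with 2 mM MgCl₂ and 2 mM CaCl₂, 60 min at 25°C. Non-specific binding was taken with […]. Result is % displacement, run in duplicate or triplicate.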

Sequence of Metabotropic glutamate receptor 5 (P41594 21-1212 limits assumed): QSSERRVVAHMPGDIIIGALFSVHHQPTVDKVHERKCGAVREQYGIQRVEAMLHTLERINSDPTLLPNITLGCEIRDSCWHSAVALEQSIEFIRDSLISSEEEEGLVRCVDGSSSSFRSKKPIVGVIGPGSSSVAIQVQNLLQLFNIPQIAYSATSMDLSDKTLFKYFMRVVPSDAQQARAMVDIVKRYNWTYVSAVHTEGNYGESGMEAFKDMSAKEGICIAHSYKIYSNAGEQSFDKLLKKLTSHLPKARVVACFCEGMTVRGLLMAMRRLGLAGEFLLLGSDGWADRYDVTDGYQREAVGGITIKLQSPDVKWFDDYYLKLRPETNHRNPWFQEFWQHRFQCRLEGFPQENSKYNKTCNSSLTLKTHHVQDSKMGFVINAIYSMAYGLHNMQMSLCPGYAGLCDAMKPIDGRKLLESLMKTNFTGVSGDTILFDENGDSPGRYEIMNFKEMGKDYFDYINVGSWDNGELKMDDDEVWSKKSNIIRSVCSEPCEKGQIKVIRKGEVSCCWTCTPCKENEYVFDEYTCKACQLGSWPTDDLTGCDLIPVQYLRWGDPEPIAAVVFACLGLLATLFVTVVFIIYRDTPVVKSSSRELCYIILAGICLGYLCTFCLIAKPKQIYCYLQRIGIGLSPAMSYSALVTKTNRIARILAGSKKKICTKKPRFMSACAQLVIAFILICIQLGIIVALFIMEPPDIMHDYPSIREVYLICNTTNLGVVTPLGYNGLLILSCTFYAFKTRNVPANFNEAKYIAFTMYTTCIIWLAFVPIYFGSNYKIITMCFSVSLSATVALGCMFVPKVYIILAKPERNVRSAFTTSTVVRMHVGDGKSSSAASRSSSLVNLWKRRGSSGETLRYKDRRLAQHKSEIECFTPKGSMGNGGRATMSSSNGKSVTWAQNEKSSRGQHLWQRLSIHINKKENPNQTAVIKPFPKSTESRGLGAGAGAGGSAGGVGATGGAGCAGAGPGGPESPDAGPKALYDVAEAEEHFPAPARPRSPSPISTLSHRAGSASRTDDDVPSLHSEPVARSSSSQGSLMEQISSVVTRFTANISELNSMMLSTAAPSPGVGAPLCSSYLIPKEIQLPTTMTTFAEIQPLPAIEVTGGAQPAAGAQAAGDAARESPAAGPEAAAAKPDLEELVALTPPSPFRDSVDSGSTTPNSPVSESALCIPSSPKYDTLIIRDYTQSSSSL

For the compound `COc1ccc2ncc(S(=O)(=O)c3cc(F)cc(F)c3)c(N3CCOCC3)c2c1`, the inhibition was found to be 3%. For the compound `O=S(=O)(c1cccc(F)c1)c1cnc2ccc(F)cc2c1N1CCOCC1`, the inhibition was 0%.

On to `NC(=O)C1CCN(c2c(S(=O)(=O)c3ccccc3)cnc3ccccc23)CC1`, for which the inhibition stood at 24.8%. In the case of `Cc1ccc(S(=O)(=O)c2cnc3cc(F)ccc3c2N2CCOCC2)cc1`, the inhibition worked out at 33%. With `COc1ccc(S(=O)(=O)c2cnc3cc(Cl)ccc3c2N2CCC(C)CC2)cc1OC`, the inhibition was determined as 93%. The figure for `Cc1ccc2ncc(S(=O)(=O)c3cc(F)cc(F)c3)c(N3CCOCC3)c2c1` is 34%; for `COc1ccc(S(=O)(=O)c2cnc3cc(Cl)ccc3c2N2CCC(C)CC2)cc1` it is 79%; for `COc1cccc(S(=O)(=O)c2cnc3ccc(C)cc3c2N2CCC(C)CC2)c1` it is 96%. Next, `N#Cc1cccc(S(=O)(=O)c2cnc3ccc(F)cc3c2N2CCOCC2)c1`: 25%.

Take `COc1ccc2ncc(S(=O)(=O)c3ccc(F)cc3)c(N3CCC(C)CC3)c2c1`: the inhibition came out at 27%. Regarding `COc1ccc2ncc(S(=O)(=O)c3cc(F)cc(F)c3)c(N3CCC(C)CC3)c2c1`, the inhibition amounted to 30%.

As to `CC1CCN(c2c(S(=O)(=O)c3ccc(C#N)cc3)cnc3c(F)cccc23)CC1`, the inhibition came to 86%. The figure for `Cc1ccc(S(=O)(=O)c2cnc3ccc(Cl)cc3c2N2CCC(C)CC2)cc1F` is 68%; for `COc1ccc(S(=O)(=O)c2cnc3ccc(Cl)cc3c2N2CCOCC2)cc1OC` it is -2%. The figure for `CC1CCN(c2c(S(=O)(=O)c3ccc(C#N)cc3)cnc3cc(F)ccc23)CC1` is 83%; for `CC1CCN(c2c(S(=O)(=O)c3ccc(Cl)cc3)cnc3c(F)cccc23)CC1` it is 85%; for `Cc1ccc2ncc(S(=O)(=O)c3ccc(C)c(Cl)c3)c(N3CCC(C)CC3)c2c1` it is 91%. Next, `Cc1ccc(S(=O)(=O)c2cnc3c(F)cccc3c2N2CCOCC2)cc1`: 23%; `COc1ccc(S(=O)(=O)c2cnc3cc(F)ccc3c2N2CCOCC2)cc1`: 23%; `CC1CCN(c2c(S(=O)(=O)c3ccc(F)c(Cl)c3)cnc3ccc(F)cc23)CC1`: 95%. On to `N#Cc1ccc(S(=O)(=O)c2cnc3ccc(Cl)cc3c2N2CCOCC2)cc1`, for which the inhibition is 4%.

In the case of `Cc1ccc2ncc(S(=O)(=O)c3cccc(C#N)c3)c(N3CCOCC3)c2c1`, the inhibition was found to be 58%. Next, `O=S(=O)(c1ccccc1)c1cnc2ccccc2c1N1CCCC1`: 7.1%.

Turning to `O=S(=O)(c1cc(Cl)cc(Cl)c1)c1cnc2cc(Cl)ccc2c1N1CCOCC1`, the inhibition stood at 85%. For the compound `COc1ccc(S(=O)(=O)c2cnc3ccc(F)cc3c2N2CCC(C)CC2)cc1`, the inhibition is 85%. Regarding `Cc1ccc2ncc(S(=O)(=O)c3cccc(F)c3)c(N3CCOCC3)c2c1`, the inhibition worked out at 10%. With `Cc1ccc(S(=O)(=O)c2cnc3cc(F)ccc3c2N2CCOCC2)cc1Cl`, the inhibition is 84%.

Consider `NS(=O)(=O)N1CCN(c2c(S(=O)(=O)c3cccc(F)c3)cnc3cc(F)ccc23)CC1`, for which the inhibition came out at 1.9%. The figure for `Cc1ccc(S(=O)(=O)c2cnc3cc(Cl)ccc3c2N2CCOCC2)cc1Cl` is 87%. Next, `Cc1cc(C)cc(S(=O)(=O)c2cnc3cc(F)ccc3c2N2CCOCC2)c1`: 58%. Regarding `COc1cccc(S(=O)(=O)c2cnc3ccc(F)cc3c2N2CCOCC2)c1`, the inhibition was found to be 41%.

For `Cc1cc(C)cc(S(=O)(=O)c2cnc3cc(F)ccc3c2N2CCC(C)CC2)c1`, the inhibition is 80%. Turning to `COc1ccc(S(=O)(=O)c2cnc3cc(Cl)ccc3c2N2CCOCC2)cc1OC`, the inhibition was 4%.

For `COc1ccc2ncc(S(=O)(=O)c3ccc(OC)c(Cl)c3)c(N3CCOCC3)c2c1`, the inhibition came to 9%. The figure for `Cc1ccc2ncc(S(=O)(=O)c3ccccc3)c(N3CCOCC3)c2c1` is 86%. `Cc1ccc2ncc(S(=O)(=O)c3ccc(C#N)cc3)c(N3CCOCC3)c2c1`: the inhibition turned out to be 48%. As to `O=S(=O)(c1cccc(F)c1)c1cnc2ccc(Cl)cc2c1N1CCOCC1`, the inhibition was determined as 0%.

As to `O=S(=O)(c1cccc(F)c1)c1cnc2cc(Cl)ccc2c1N1CCC(CO)CC1`, the inhibition amounted to 71%. Take `Cc1ccc(S(=O)(=O)c2cnc3ccc(C)cc3c2N2CCC(C)CC2)cc1`: the inhibition worked out at 82%. The figure for `COc1cccc(S(=O)(=O)c2cnc3ccc(OC)cc3c2N2CCC(C)CC2)c1` is 0%. The figure for `CC1CCN(c2c(S(=O)(=O)c3cccc(C#N)c3)cnc3ccc(F)cc23)CC1` is 93%; for `COc1ccc(S(=O)(=O)c2cnc3ccc(C)cc3c2N2CCC(C)CC2)cc1` it is 62%.

In the case of `COc1ccc2ncc(S(=O)(=O)c3ccccc3)c(N3CCOCC3)c2c1`, the inhibition was 65%.

Consider `CC1CCN(c2c(S(=O)(=O)c3ccc(Cl)c(Cl)c3)cnc3cc(Cl)ccc23)CC1`, for which the inhibition was determined as 89%. As for `O=S(=O)(c1ccc(F)cc1)c1cnc2cc(Cl)ccc2c1N1CCOCC1`, the inhibition was found to be 14%. For `COc1ccc2ncc(S(=O)(=O)c3ccc(C)c(F)c3)c(N3CCOCC3)c2c1`, the inhibition was 4%. Take `COc1ccc(S(=O)(=O)c2cnc3ccc(Cl)cc3c2N2CCC(C)CC2)cc1OC`: the inhibition was determined as 61%. Next, `Cc1ccc2ncc(S(=O)(=O)c3ccc(F)c(Cl)c3)c(N3CCOCC3)c2c1`: 73%; `COc1ccc2ncc(S(=O)(=O)c3ccc(F)cc3)c(N3CCOCC3)c2c1`: 7%; `Cc1cc(C)cc(S(=O)(=O)c2cnc3ccc(C)cc3c2N2CCC(C)CC2)c1`: 80%. The figure for `O=S(=O)(c1cc(F)cc(F)c1)c1cnc2cc(F)ccc2c1N1CCOCC1` is 47.8 to 48%; for `COc1ccc2ncc(S(=O)(=O)c3ccc(Cl)cc3)c(N3CCOCC3)c2c1` it is 93%; for `Cc1ccc(S(=O)(=O)c2cnc3c(F)cccc3c2N2CCC(C)CC2)cc1` it is 93%.

In the case of `Cc1ccc(S(=O)(=O)c2cnc3ccc(F)cc3c2N2CCOCC2)cc1Cl`, the inhibition was 69%. In the case of `Cc1ccc(S(=O)(=O)c2cnc3cc(Cl)ccc3c2N2CCOCC2)cc1F`, the inhibition was 38%. The figure for `Cc1ccc(S(=O)(=O)c2cnc3ccc(C)cc3c2N2CCOCC2)cc1` is 66%; for `CC1CCN(c2c(S(=O)(=O)c3ccc(F)cc3)cnc3cc(F)ccc23)CC1` it is 74.5 to 75%. Turning to `CCN1CCN(c2c(S(=O)(=O)c3ccccc3)cnc3ccccc23)CC1`, the inhibition turned out to be 1.7%. Next, `Cc1ccc2ncc(S(=O)(=O)c3ccc(C)c(F)c3)c(N3CCC(C)CC3)c2c1`: 91%; `Cc1cc(C)cc(S(=O)(=O)c2cnc3cc(Cl)ccc3c2N2CCOCC2)c1`: 24%; `COc1ccc(S(=O)(=O)c2cnc3ccc(Cl)cc3c2N2CCC(C)CC2)cc1Cl`: 46%.

Turning to `O=S(=O)(c1cc(Cl)cc(Cl)c1)c1cnc2ccc(Cl)cc2c1N1CCOCC1`, the inhibition was 14%. Next, `O=S(=O)(c1cc(Cl)cc(Cl)c1)c1cnc2ccc(F)cc2c1N1CCOCC1`: 17%; `Cc1ccc2ncc(S(=O)(=O)c3ccc(C)c(Cl)c3)c(N3CCOCC3)c2c1`: 75%. Next, `Cc1ccc2ncc(S(=O)(=O)c3ccc(Cl)cc3)c(N3CCC(C)CC3)c2c1`: 79%. Next, `O=S(=O)(c1ccc(F)cc1)c1cnc2cc(F)ccc2c1N1CCSCC1`: 62.7%; `Cc1ccc(S(=O)(=O)c2cnc3ccc(Cl)cc3c2N2CCOCC2)cc1Cl`: 53%; `COc1ccc(S(=O)(=O)c2cnc3cc(F)ccc3c2N2CCOCC2)cc1OC`: 5%. As for `O=S(=O)(c1cccc(F)c1)c1cnc2c(F)cccc2c1N1CCOCC1`, the inhibition came out at 23%. The figure for `O=S(=O)(c1ccccc1)c1cnc2c(F)cccc2c1N1CCOCC1` is 4%; for `N#Cc1cccc(S(=O)(=O)c2cnc3ccc(Cl)cc3c2N2CCOCC2)c1` it is 20%; for `Cc1ccc2ncc(S(=O)(=O)c3cccc(C#N)c3)c(N3CCC(C)CC3)c2c1` it is 52%. For the compound `Cc1ccc2ncc(S(=O)(=O)c3ccc(Cl)c(Cl)c3)c(N3CCOCC3)c2c1`, the inhibition was determined as 76%. Take `CC1CCN(c2c(S(=O)(=O)c3ccc(F)c(F)c3)cnc3ccc(Cl)cc23)CC1`: the inhibition was determined as 72%.

Consider `COc1ccc2ncc(S(=O)(=O)c3cccc(F)c3)c(N3CCOCC3)c2c1`, for which the inhibition is -3%. The figure for `CC1CCN(c2c(S(=O)(=O)c3ccc(F)c(F)c3)cnc3cc(Cl)ccc23)CC1` is 90%; for `N#Cc1ccc(S(=O)(=O)c2cnc3cc(F)ccc3c2N2CCOCC2)cc1` it is 4%; for `O=S(=O)(c1ccc(F)c(F)c1)c1cnc2ccc(Cl)cc2c1N1CCOCC1` it is 2%.

In the case of `CC1CCN(c2c(S(=O)(=O)c3ccc(F)c(Cl)c3)cnc3cc(Cl)ccc23)CC1`, the inhibition amounted to 94%. With `CC1CCN(c2c(S(=O)(=O)c3ccccc3)cnc3ccc(Cl)cc23)CC1`, the inhibition was 59%.

With `Cc1ccc(S(=O)(=O)c2cnc3cc(F)ccc3c2N2CCOCC2)cc1C`, the inhibition came to 74%.

As to `CC1CCN(c2c(S(=O)(=O)c3cc(Cl)cc(Cl)c3)cnc3ccc(Cl)cc23)CC1`, the inhibition came to 88%.

As to `CC1CCN(c2c(S(=O)(=O)c3ccccc3)cnc3cc(Cl)ccc23)CC1`, the inhibition was found to be 93%. On to `COc1cccc(S(=O)(=O)c2cnc3ccc(Cl)cc3c2N2CCC(C)CC2)c1`, for which the inhibition stood at 87%. Consider `CC1CCN(c2c(S(=O)(=O)c3cc(Cl)cc(Cl)c3)cnc3ccc(F)cc23)CC1`, for which the inhibition came to 69%. Take `Cc1ccc(S(=O)(=O)c2cnc3cc(F)ccc3c2N2CCC(C)CC2)cc1F`: the inhibition was found to be 89%. As to `O=S(=O)(c1ccc(Cl)c(Cl)c1)c1cnc2ccc(Cl)cc2c1N1CCOCC1`, the inhibition is 63%.
